# Test results as given in the RNAGym collection of RNA variant scans (doi:10.1101/gad.245936.114).
# Variants at the floor of the assay were thinned out.
# B1: tRNA (parent)
# chain: CUCUCGGUAGCCAAGUUGGUUUAAGGCGCAAGACUUUAAUUUAUCACUACGAAAUCUUGAGAUCGGGCGUUCGACUCGCCCCCGGGAGAUUUUUUCCUCGAGCAA
# Variants of: B1
# Assay: nonsense suppression (GFP-seq) (ratio to wild type); higher = more function; SUP4oc tRNA, yeast GFP reporter sort-seq
# Summary of the method: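 Yeast carrying genome-integrated SUP4oc tRNA variants from a library with ~3% random mutations were grown in raffinose/galactose medium with 80 mg/L adenine. Each strain also carried a galactose-driven GFP ochre reporter and RFP. Cells were sorted into GFP/RFP bins, and each bin was Illumina-sequenced (phred ≥30). Nonsense suppression (GFPSEQ) is the bin median GFP/RFP, weighted by each variant's estimated cell share per bin, relative to wild-type SUP4oc; variants needed ≥100 reads and ≥30 cells.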
row,Variant,nonsense suppression
1,CUCACGGUAGCCCAGUUGGUUUAAGGCGCAAGACUUUAAUUUAUCACUACGAAAUCUUGAGAUCGGGCGUUCGACUCGCCCCUCGGAGAUUUUUUCCUCGAGCAA [U4A A13C C83U G84C],≤ 0.026
2,CUGUCGGUAGCCAAGUUGGUUUAAGGCGCAAGACUUUAAUUUAUCACUACGAAAUCUUGAGAUCGGGCGUUCGACUCACCCCCGGGAGAUUUUUUCCUCGAGCAA [C3G G78A],≤ 0.026
3,CUCUCGGUAGCCAAGUUGGUUUAAGGCGCAUGACUUUAAUUUAUCACUACGAAAUCUUGAGAUCGGGCGUUCGACUCGCCAGCGGGAGAUUUUUUCCUCGAGCAA [A31U C81A C82G],≤ 0.026
4,CUCUCAGUAGCCAAGUUGGUUUAAGGCCCAAGACUUUAAUUUAUCACUACGAAAUCUUGAGAUCGGGCGUUCGACUCGCCCCCGGGAGAUUUUUUCCUCGAGCAA [G6A G28C],0.0666
5,CUCUCCGUAGCCAAGUUGGUUUAAGGCGCAAGAGUUUAAUUUAUCACUACGAAUUCUUGAGAUCGGGCGUUCGACUCGCCCCCGGGAGAUUUUUUCCUCGAGCAA [G6C C34G A54U],≤ 0.026
6,CUCUCGGUAGCCAAGUUGGUUUAAGGCGCAAGACUUUAAUUUAUCACUACGAAAGCUUGAGAUCGGGCGUUCGUCUCGCCCCCGGGAGAUUUUUUCCUCGAGCAA [U55G A74U],≤ 0.026
7,AUCUCGGUAGCCAAGUUGCUUUAAGGCGCAGGACUUUAAUUUAUCACUACGAAAUCUUGUGAUCGGGCGUAGGACUCGCCCCCUGGAGAUUUUUUCCUCGAGCAA [C1A G19C A31G A60U U71A C72G G84U],≤ 0.026
8,CUCUCGGUAGCCAAGUUGGAUUAUGGCGCAAGACUUUAAUUUAUCACUACGAAAUCUUGAGAUCGGGCGUUCGACUCGCCCCCGGGAGAUUUUUUCCUCGAGCAA [U20A A24U],0.0696
9,CACUCGGUAGCCAAGUUGGUUUAAGGCGCAAGACUUUAAUUUAUCACUACGAAAUCUUGAGACCGGGCGUUCGACUCGCCCCCUGGAGAUUUUUUCCUCGAGCAA [U2A U63C G84U],≤ 0.026
10,CUCUCGGUAGCCAAGUUGGUUUAAGGCGUAAGACUUUAAUUUAUCACUACGAAAUCAUGAGAGCGGGCGUUCGACUCGCCCCCGGGAGAUUUUUUCCUCGAGCAA [C29U U57A U63G],≤ 0.026
11,CUCUUGGUAGCCAAGUUGGUUUAAGGCGCAGGACUUUAAUUUAUCACUACGAAAUCUUGAGAUCGGGCGUCCGACUCGCCCCCGGGAGAUUUUUUCCUCGAGCAA [C5U A31G U71C],≤ 0.026
12,CUCUCGGUAGCCAAGUUGGUUUAAGGCGCAUGACUUUAAUUUAUCACUACGAAAUCUUGAGAUCGGGCGCUCGACUCGCCCCCGGGAGAUUUUUUCCUCGAGCAA [A31U U70C],≤ 0.026
13,CUUCCGGUAGCCAAGUUGGUUUAAGGCGCAAGACUUUAAUUUAUCACUACGAAAUCUUGAGAUCGGGCGUUCGACUCGCCCCCGGGAGAUUUUUUCCUCGAGCAA [C3U U4C],0.859
14,CUCACGGUAGCUAAGUUGGUUUAAGGCGCAAGACUUUAAUUUAUCACUACGAAAUCUUGAGAUCGGGCGUUCGACUCGCCCCCGGGAGAUUUUUUCCUCGAGCAA [U4A C12U],≤ 0.026
15,CUCUCGGUAGCCAAGUUGUUUUAAGGCGCAAGACUUUAAUUUAUCACUACGAAAUCUUGUGAUCGGGCGUUCUACUCGCCCCCGGGAGAUUUUUUCCUCGAGCAA [G19U A60U G73U],≤ 0.026
16,CUCUCGGUAGCCAAGUUGGUUUUAGGCGCAAGACUUUAAUUUAUCACUACGAAAUCUUGAGAUCGGACGUUCGACUCGCCCCCGGGAGAUUUUUUCCUCGAGCAA [A23U G67A],≤ 0.026
17,CUCUCGGUAGCCAAGUUGGAUUAUGGCGCAAGACUUUAAUUUAUCACUACGAAAUCUUGAGAACGGGCGUUCGACUCGCCCCCGGGAGAUUUUUUCCUCGAGCAA [U20A A24U U63A],≤ 0.026
18,CUCUUGGUAGCCAAGUUGGUUUAAGGCGCAAGACUUUAAUUUAUCACUACGAAACCUUGAGAUCGGGCGUUCGACUCGCCCCCGGGAAAUUUUUUCCUCGAGCAA [C5U U55C G88A],≤ 0.026
19,CUCUCGGUAGCCAAGUUGGUUUAAGGCGCAAGACUUUAAUUUAUCACUACGAAAUCUUGAUAUCGGUCGUUCGACUCGCCCCCGGGAGAUUUUUUCCUCGAGCAA [G61U G67U],≤ 0.026
20,CUCUCGGGAGCCAAGUUGGUUUAAGGCGCAAGACUUUAAUUUAUCACUACGAAAUCUUGGGAUCGGGCGUUCGACUCGCCCCCGGGAGAUUUUUUCCUCGAGCAA [U8G A60G],≤ 0.026
21,CUCUCGGUAGCCAAGUUGUUUUAAGGCGAAAGACUUUAAUUUAUCACUACGAAAUCUUAAGAUCGGGCGUUCGACUCGCCCCCGGGAGAUUUUUUCCUCGAGCAA [G19U C29A G59A],≤ 0.026
22,CUCUCGGUAGCCAAGUUGGUUUAAGGCGCACUACUUUAAUUUAUCACUACGAAAUCUUGAGAUCGGGCGUUCGACUCGCCCCCGGGAGAUUUUUUCCUCGAGCAA [A31C G32U],≤ 0.026
23,CUCUCGGUAGCCAAGUUGGUUUAAGGCGCAAGACUUUAAUUUAUCACUACGAAAUCUUGAGAUGGUGCGUUCGACUCGCCCCCGGGGGAUUUUUUCCUCGAGCAA [C64G G66U A87G],≤ 0.026
24,CUCUCGGUAGCCAAGUUGGUUUAAGGCGCAAGACUUUAAUUUAUCACUACGAAAUCUCGACAUCGGGCGUUCGACUCGCCCCCGGGAGAUUUUUUCCUCGAGCAA [U58C G61C],0.0324
25,CUCUCGGUAGCCAAGUUGGUUUAAGGCGCAAGACUUUAAUUUAUCACUACGAAAUCUUGAGAUCGGGCGUUCAACACGCCCCCGGGAGAUUUUUUCCUCGAGCAA [G73A U76A],0.0803
26,CUCUCGGUAGCCAAGUUGGUUUAAGGCGCAAGACUUUAAUUUAUCACUACGAAAUCUUGAGAUCGGGUGUUCGACUCGCCCCCGCGAGAUUUUUUCCUCGAGCAA [C68U G85C],≤ 0.026
27,CUCUCGGUAGCCAAGUUGGUUUAAGGCGCAACACUUUAAUUUAUCACUACGAAAUCUUGAGAUCGGGCGUUCGACUCGCCGCCGGGAGAUUUUUUCCUCGAGCAA [G32C C81G],≤ 0.026
